Data reported in ChEMBL document CHEMBL1122457, “Derivatives of beta-adrenergic antagonists. N-Nitrosopropranolol and N-hydroxypropranolol and its aldonitrone” (J Med Chem, 1983).

Columns and labels:
[1] = species: Rattus norvegicus; assay: Toxicity (Ames Salmonella Test) in the presence of rat liver S-9 fraction in TA-100 strain (4*10e6 dilution); assay type: organism-based
In short: (§1)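 TA-100 bacteria are exposed to varying compound concentrations for 30 min at 37 °C. They are then diluted to about 10³ bacteria/mL and plated on histidine-enriched (4.5 mM) agar. Surviving colonies are counted.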

[2] = species: Rattus norvegicus; assay: Mutagenic activity (Ames Salmonella Test) in the presence of rat liver S-9 fraction in TA-100 strain; assay type: functional
In short: (§2)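 Liver 9000g supernatant (1.0 mg protein, PBS-diluted, filtered) plus NADPH (1 mg/plate) went into histidine/biotin-supplemented top agar with overnight TA-98 or TA-100 culture. Compound in Me2SO was added last, with Me2SO as control. His+ revertants were counted after 40 h at 37 °C in the dark, averaging ≥2 plates.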

[3] = species: Rattus norvegicus; assay: Mutagenic activity (Ames Salmonella Test) in the presence of rat liver S-9 fraction in TA-98 strain; assay type: functional; in short: as §2
[4] = species: Rattus norvegicus; assay: Toxicity (Ames Salmonella Test) in the presence of rat liver S-9 fraction in TA-100 strain (4*10e7 dilution); assay type: organism-based; in short: as §1
[5] = species: Rattus norvegicus; assay: Mutagenic activity (Ames Salmonella Test) in the presence of rat liver S-9 fraction in TA-98 strain at a conc. of 1000 ug; assay type: functional
In short: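 Plate-incorporation reversion assay in TA-98 from an overnight nutrient-broth culture (2–3 × 10⁹ bacteria/mL). The compound is in Me₂SO, added last to top agar at 45 °C. NADPH 1 mg/plate. His⁺ revertants are counted after 40 h at 37 °C in the dark.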

[6] = species: Rattus norvegicus; assay: Mutagenic activity (Ames Salmonella Test) in the presence of rat liver S-9 fraction in TA-100 strain at a conc. of 1000 ug; assay type: functional; in short: as §2
[7] = species: Rattus norvegicus; assay: Mutagenic activity (Ames Salmonella Test) in the presence of rat liver S-9 fraction in TA-98 strain at aconc. of 1000 ug; assay type: functional
In short: as §2, with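 “Male Sprague-Dawley rats received Arochlor 1254 (500 mg/kg in corn oil) and were killed 48 h later. Liver” for “Liver”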

[8] = species: Rattus norvegicus; assay: Toxicity (Ames Salmonella Test) in the presence of rat liver S-9 fraction in TA-100 strain at a conc. of 1000 ug (4*10e6 dilution); assay type: organism-based; in short: as §1
[9] = species: Rattus norvegicus; assay: Toxicity (Ames Salmonella Test) in the presence of rat liver S-9 fraction in TA-100 strain at a conc. of 500 ug (4*10e6 dilution); assay type: organism-based; in short: as §1
[10] = species: Rattus norvegicus; assay: Mutagenic activity (Ames Salmonella Test) in the presence of rat liver S-9 fraction in TA-98 strain at a conc. of 500 ug; assay type: functional
In short: as §2, with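 “Male Sprague-Dawley rats received Arochlor 1254 (500 mg/kg in corn oil) and were killed 48 h later. Liver” for “Liver”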

[11] = species: Rattus norvegicus; assay: Toxicity (Ames Salmonella Test) in the presence of rat liver S-9 fraction in TA-100 strain at a conc. of 500 ug (4*10e7 dilution); assay type: organism-based; in short: as §1
[12] = species: Rattus norvegicus; assay: Mutagenic activity (Ames Salmonella Test) in the presence of rat liver S-9 fraction in TA-100 strain at a conc. of 500 ug; assay type: functional
In short: as §2, with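 “Male Sprague-Dawley rats received Arochlor 1254 (500 mg/kg in corn oil) and were killed 48 h later. Liver” for “Liver”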

| SMILES | Toxicity [1] | Mutagenicity [2] | Mutagenicity [3] | Toxicity [4] | Mutagenicity [5] | Mutagenicity [6] | Mutagenicity [7] | Toxicity [8] | Toxicity [9] | Mutagenicity [10] | Toxicity [11] | Mutagenicity [12] |
| --- | --- | --- | --- | --- | --- | --- | --- | --- | --- | --- | --- | --- |
| CC(C)NO [ISOPROPYLHYDROXYLAMINE] | 230 | 150 | 18 |  |  |  |  |  |  |  |  |  |
| CC(C)/[N+]([O-])=C/C(O)COc1cccc2ccccc12 (stereo unspecified) | 232 | 162 | 18 |  |  |  |  |  |  |  |  |  |
| CC(C)N(CC(O)COc1cccc2ccccc12)N=O (stereo unspecified) | 255 | 137 | 14 | 25 | 13 | 131 |  |  |  |  |  |  |
| CC(C)N(O)CC(O)COc1cccc2ccccc12.O=C(O)C(=O)O (stereo unspecified) | 165 | 143 | 18 | 18 |  | 61 | 20 | 60 |  |  |  |  |
| Br.CC(C)N(O)CC(O)COc1cccc2ccccc12 (stereo unspecified) |  |  |  |  | 8 | 134 |  | 183 | 265 | 12 | 28 | 117 |
